Screening results deposited in PubChem BioAssay by several laboratories.
An excerpt weighted towards active compounds, which were near 9.2% of everything screened.
Lmaj promast = reduces viability of Leishmania major promastigotes. resazurin fluorescence viability. inhibition, % at 10 µM. 200,000 compounds, 9% hits; in the data active means inhibition above about 50%;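 further: promastigotes grown with compound for 44 hours at 28 °C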
PTEN del growth = suppresses growth of cells with PTEN deletion; HCT116 PTEN-null viability, CellTiter-Glo, 60 h; active compounds read low; 140,000 compounds, 1.2% hits; viability, % at 10 µM; AID 827;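 active means viability at or below a set limit, 4 SD under the median of all tested compounds, cut at about 3.7% in these data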;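 further: PTEN knockout HCT116 line with beta catenin targeted HCT116 as companion control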
Autophagy HCS = autophagy modulation, high-content screen | AID 463193 | 190,000 compounds, 0.98% hits | calls only at 10 µM (by protocol) | MEF GFP-LC3 puncta imaging; test concentration mostly 10 µM;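 active means percentage of spot-positive cells more than 3 SD above its plate mean, without a fluorescence outlier flag or 80% toxicity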;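 further: spot-positive cell cutoff set from DMSO-treated cells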
Dynein cargo inh = dynein cargo transport inhibition | 3617.4 mouse cells, GR-EGFP nuclear translocation imaging; test concentration mostly 20 µM; stimulated with dexamethasone, 1 µM; active compounds read low | z-score, hits read low | 220,000 compounds, 0.47% hits | AID 1381;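 active means plate z-score of nuclear minus cytoplasmic receptor signal below a set negative limit, without overly bright fluorescence or cell loss, cut at about -3.5 in these data, passing the limit was not always enough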;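 further: z-score of nuclear minus cytoplasmic ring GR-EGFP intensity difference per well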
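Schedule: 48 h induction, then 1 h compound, then 30 min agonist, 37 °C. Buffer or medium: tetracycline-free induction medium containing charcoal-stripped FBS. Reagent: 1.0 µM final dexamethasone stimulus. Evaluation: nuclear versus cytoplasmic GR-EGFP signal, averaged per well. Signal: high-content fluorescence imaging after fixation.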
bCat KO growth = beta-catenin-lacking colon tumor cell growth suppression | HCT116 beta-catenin knockout viability, CellTiter-Glo, 60 h; active compounds read low | viability, % at 10 µM | 140,000 compounds, 1.5% hits | AID 818;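 active means viability at or under a set limit, the compound median less 4 SD, cut at about 6% in these data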;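 further: 0% = Hyamine 1622 control at 20 µM and 100% = untreated cell control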
Starred values were filed as active, the others as inactive; i = inactive; nt = no result given; + = active, no number.

SMILES | Lmaj promast | PTEN del growth | Autophagy HCS | Dynein cargo inh | bCat KO growth
CCCS(=O)(=O)c1ccc(COC(=O)c2ccc(NC(C)=O)cc2)cc1 | -1.4 | nt | i | -0.461 | nt
Cn1c(CN2CCOCC2)nc2cc(NC(=O)COc3ccc([N+](=O)[O-])cc3)ccc21 | -2.8 | nt | i | -0.514 | nt
Cc1ccc(/C=C2/N=C(c3ccccc3)NNC2=O)cc1 | nt | nt | nt | -0.787 | nt
O=[N+]([O-])c1ccc(NCCCN2CCOCC2)c([N+](=O)[O-])c1 | 84.5* | nt | i | -0.237 | nt
COC(=O)Nc1ccc(S(=O)(=O)N2CCC(C(=O)N3CCCC(C)C3)CC2)cc1 (stereo not drawn) | -2.9 | nt | i | 0.473 | nt
Cc1ccc(/C=C2/SC(=O)NC2=S)o1 | 5.0 | nt | i | 0.518 | nt
O=C(NC(Cc1ccccc1)C(=O)O)c1ccc(S(=O)(=O)N2CCCCC2)cc1 (stereo not drawn) | 55.4* | 106.1 | i | -0.456 | 114.2
O=C(CN1CCC(NC(=O)c2ccccc2F)CC1)Nc1ccc2c(c1)OCO2 | -5.7 | nt | i | -0.143 | nt
Cc1ccc2nc(Cl)c(C3CC(c4cccs4)=NN3S(C)(=O)=O)cc2c1 (stereo not drawn) | 84.4* | 87.5 | i | 0.918 | 91.6
O=C(NNc1c(Cl)cc(Cl)cc1Cl)c1cccc([N+](=O)[O-])c1 | 79.2* | 81.3 | i | 1.82 | 83.3
O=[N+]([O-])c1ccc(OCCN2CCCCCC2)cc1 | 12.8 | 89.9 | i | -0.54 | 91.2
O=C(Nc1cccc(NC(=O)c2ccc(-c3cccc(Br)c3)o2)c1)c1ccco1 | 59.8* | 38.8 | i | -0.362 | 50.5
COc1ccc(CNC(=O)c2cnccn2)cc1 | -2.2 | 102.5 | i | -0.445 | 105.1
Cc1cc(C)c(S(C)(=O)=O)c(S(=O)(=O)c2ccc(Cl)cc2)n1 | -3.6 | 83.6 | i | 0.156 | 81.2
Cc1cc2[nH]cnc2c([N+](=O)[O-])c1C | -4.7 | nt | i | -0.591 | nt
COc1nc(Nc2ccc([N+](=O)[O-])cc2)nc(NC(C)C)n1 | 97.5* | 109.8 | i | -0.266 | 97.8
CCOc1ccccc1NC(=O)CSc1nnc(-c2ccccc2Cl)n1Cc1ccco1 | 51.0* | 89.0 | i | 0.555 | 95.7
CCCCNC(=O)C1CCN(Cc2ccc(OCc3ccccc3)cc2)CC1 | 82.5* | 76.9 | i | -0.0675 | 69.8
O=C1c2ccccc2-c2c1cccc2C(=O)N1CCCCC1 | 1.2 | 95.6 | i | 0.0464 | 87.2
S=C(NCc1ccc(Cl)cc1)NC1CCN(Cc2ccccc2)CC1 | 80.0* | nt | i | -0.302 | nt
CC(C)NS(=O)(=O)c1ccc(NC(=S)NC(=O)c2ccc(-c3ccccc3)cc2)cc1 | 93.3* | 61.7 | i | -0.283 | 71.4
N#CCOc1nc(N2CCCC2)nc(N2CCCC2)n1 | 96.8* | 89.3 | i | 1.06 | 88.8
CN1CCN(c2ccc([N+](=O)[O-])cc2S(=O)(=O)N2CCOCC2)CC1 | -5.0 | 94.2 | i | 0.265 | 100.9
COc1ccc(/C=C/C(=O)NC(=S)NNC(=O)c2cccnc2)cc1 | 92.7* | 67.7 | i | -0.735 | 56.3
CC(NCc1ccncc1)C12CC3CC(CC(C3)C1)C2 (stereo not drawn) | 68.5* | nt | i | -0.317 | nt
SMILES | Lmaj promast | PTEN del growth | Autophagy HCS | Dynein cargo inh | bCat KO growth
CSc1nnc(C)c(/C=C/Nc2ccc(F)cc2F)n1 | 8.7 | nt | i | 0.368 | nt
COc1cccc(/C=C(/C(=O)OCC(N)=O)c2ccccc2)c1 | 13.5 | nt | i | 1.25 | nt
CCOC(=O)c1c(NC(=O)C(=O)N/N=C/c2ccccc2OC)sc2c1CCCCC2 | 2.8 | 90.3 | i | 0.425 | 89.3
O=C(Nc1ccc2c(c1)nc1n2CCN(Cc2ccccc2)C1)NC1CCCCC1 | 0.5 | 105.4 | i | -0.00326 | 107.2
CN(C)CC(O)COc1ccc(-c2ccc(C#N)cc2)cc1 (stereo not drawn) | 98.0* | 73.5 | i | -0.398 | 75.9
CC(=O)c1ccc(OCC(O)CN2CCN(CC(O)COc3ccc(C(C)=O)cc3)CC2)cc1 (stereo not drawn) | -7.7 | 86.7 | i | 1.08 | 87.2
O=C(O)C1=C[C@H](c2coc3ccccc3c2=O)C[C@H](OCc2ccc(CO)cc2)O1 | -12.6 | nt | i | -1.14 | nt
O=S(=O)(CC(CN1CCCC1)N1CCCC1)c1ccc2ccccc2c1 (stereo not drawn) | 100.5* | 2.1* | i | -2.36 | 1.9*
Cc1ccccc1NC(=O)Cc1nnc(N)s1 | nt | nt | nt | -0.333 | nt
CCN1C(=O)C2(SC(NC(C)=O)=NN2C(C)=O)c2cc(C)cc(C)c21 (stereo not drawn) | 70.5* | 92.0 | i | 2.71 | 87.5
Cc1nn(-c2ccccn2)c2c1C(c1c(F)cccc1Cl)C1=C(N2)c2ccccc2C1=O (stereo not drawn) | 32.7 | 53.6 | i | -0.371 | 55.8
Cc1cccc(C)c1NC(=O)c1cn(-c2ccccc2)nc1-c1ccccc1 | -5.0 | 94.5 | i | -1 | 88.9
CCOC(=O)c1c(NC(=O)CSc2nncs2)sc(C)c1-c1ccccc1 | 75.5* | 64.6 | i | 2.2 | 66.2
CC(C)(C)NC(=O)c1ccc(COc2ccccc2Br)o1 | 78.2* | 64.7 | i | 0.534 | 65.7
Cc1ccccc1NC(=O)Cn1c(=O)sc2ccccc21 | -0.4 | nt | i | -0.33 | nt
COc1ccc(OC)c(/C=C/C(=O)OCC(=O)Nc2cccc(C(C)=O)c2)c1 | 66.2* | 93.3 | i | 2.22 | 95.6
CC(=O)Nc1nnc(Cc2c[nH]c3ccccc23)s1 | 1.8 | nt | i | -0.164 | nt
Cc1ccc(NC(=O)c2ccc(Nc3c([N+](=O)[O-])cc([N+](=O)[O-])cc3[N+](=O)[O-])cc2)cc1 | 100.4* | 2.3* | i | -1.73 | 4.5*
C(=N\Nc1nc(Nc2ccccc2)nc(N2CCCCC2)n1)/c1ccco1 | 36.4 | nt | i | 0.0903 | nt
COC(=O)c1cn(NC(=O)C2CCC(C(C)(C)C)CC2)c(=O)c2ccccc12 (stereo not drawn) | -8.1 | 95.7 | i | -0.569 | 91.2
Cc1ccc(Nc2nc(N3CCN(C)CC3)nc(N)c2[N+](=O)[O-])cc1C | 97.3* | 70.9 | i | -0.234 | 70.1
COc1ccc(NC(=O)N2c3ccc(OC)cc3C(C)=CC2(C)C)cc1 | 29.9 | 90.6 | i | 0.213 | 82.2
O=C(CC(SCCO)c1ccc2c(c1)OCO2)c1cccs1 (stereo not drawn) | 72.9* | 10.2 | i | -1.74 | 7.2
Cc1cc(C(C)(C)C)cc(S(=O)(=O)Nc2ccc(O)c(C(=O)O)c2)c1C | -5.8 | 97.2 | i | 0.182 | 102.0
O=C(NCc1cccnc1)c1csc2c1CCCC2 | 51.5* | 101.7 | i | -0.78 | 86.3
SMILES | Lmaj promast | PTEN del growth | Autophagy HCS | Dynein cargo inh | bCat KO growth
C/C(=N\NC(=S)NC(C)C)c1ccccc1OC(F)F | -0.4 | nt | i | 0.424 | nt
Cc1cccc2[nH]c3c(N4CCN(C(=O)c5ccco5)CC4)ncnc3c12 | 82.0* | 59.9 | i | 0.278 | 70.9
COc1ccc(O)c(/C=N/NC(=O)c2ccc(OCc3cccc(Br)c3)cc2)c1 | 96.8* | 4.6 | i | 0.656 | 6.5
CC(=O)Nc1ccc(NC(=S)NC(=O)c2ccc([N+](=O)[O-])cc2)cc1 | 62.7* | 86.9 | i | 1.07 | 86.7
COc1ccccc1-c1ccc(=O)n(CC(=O)NCc2ccco2)n1 | -2.0 | nt | i | -0.238 | nt
COc1ccc(CNC(=S)N/N=C/c2ccncc2)cc1 | 54.1* | 99.2 | i | -0.771 | 91.9
O=C(O)COc1ccccc1/C=N/NC(=O)Cc1csc(Nc2cccc(C(F)(F)F)c2)n1 | -2.7 | nt | i | 0.106 | nt
